{"source": "paper PMC6656587", "about": "(Bioorganic chemistry, 2019)", "key": {"[1]": {"tested_on": "PAM212 keratinocytes", "experiment": "PAM212 keratinocyte growth inhibition with UVA light", "assay_type": "cell-based, mouse", "details": "plus UVA light"}, "[2]": {"tested_on": "MCF-7 breast carcinoma cell line", "details": "read-out: IC50, phototoxicity; cited from earlier work"}, "[3]": {"details": "known measured logP used in the discussion; ref not given; cited from earlier work"}, "[4]": {"experiment": "Solubility maximum under the assay's conditions", "assay_type": "physicochemical", "details": "37 °C, plasma or biological fluid, kinetic from dmso stock"}, "[5]": {"tested_on": "plasmid pZeoSV DNA", "experiment": "Plasmid DNA nicking and unwinding assay with UVA light", "assay_type": "biochemical", "details": "for Percentage of nicked plasmid: neutral agarose gels", "method_in_brief": "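pZeoSV plasmid (75 ng per 10 μL) in TE buffer (10 mM Tris–HCl, 1 mM EDTA, pH 8), with test compound added from a 100× DMSO concentrate. UVA (320–400 nm) was given as for the cell cultures: 2.4 mW/cm2, 1.28 J/cm2. Aliquots taken before and after UVA were run on 1.2% neutral (Tris-acetate-EDTA) or alkaline agarose and stained with ethidium bromide. Percent nicked plasmid came from band image analysis.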"}}}
{"compound": "O=c1ccc2ccc(O)cc2o1", "note": "[Compound 1, umbelliferone]", "values": [{"measurement": "photo-activity on keratinocyte growth (in words)", "setting": "[1]", "result": "no activity"}, {"measurement": "IC50", "setting": "[2]", "result": 476, "unit": "µM"}]}
{"compound": "Cc1cc(=O)oc2c(C)c(O)ccc12", "note": "[Compound 12, 4,8-dimethyl-7-hydroxycoumarin]", "values": [{"measurement": "logP", "setting": "[3]", "result": 2.1}]}
{"compound": "Cc1cc(=O)oc2c(C)c(O)c([N+](=O)[O-])cc12", "note": "[Compound 18, 4,8-dimethyl-6-nitro-7-hydroxycoumarin]", "values": [{"measurement": "photo-activity on keratinocyte growth (in words)", "setting": "[1]", "result": "no photocytotoxicity"}, {"measurement": "solubility", "setting": "[4]", "result": 100, "unit": "µM"}]}
{"compound": "Cc1c(O)ccc2c(C(F)(F)F)cc(=O)oc12", "note": "[Compound 37, 4-trifluoromethyl-8-methyl-7-hydroxycoumarin]", "values": [{"measurement": "photo-activity on keratinocyte growth (in words)", "setting": "[1]", "result": "inactive"}]}
{"compound": "O=c1cc(C(F)(F)F)c2ccc(O)cc2o1", "note": "[Compound 47, 4-trifluoromethyl-7-hydroxycoumarin]", "values": [{"measurement": "photo-activity on keratinocyte growth (in words)", "setting": "[1]", "result": "inactive"}]}
{"compound": "C=CCOc1ccc2c(C)c(Br)c(=O)oc2c1C", "note": "[Compound 58, 4,8-dimethyl-3-bromo-7-allyloxycoumarin]", "values": [{"measurement": "Percentage of nicked plasmid", "setting": "[5]; 1 μM coumarin plus UVA light", "result": 3.2, "unit": "%"}, {"measurement": "Percentage of nicked plasmid", "setting": "[5]; 10 μM coumarin plus UVA light", "result": 12.0, "unit": "%"}, {"measurement": "Percentage of nicked plasmid", "setting": "[5]; 100 μM coumarin plus UVA light", "result": 20.2, "unit": "%"}, {"measurement": "effect on plasmid DNA (in words)", "setting": "[5]; plus UVA light, neutral gels", "result": "concentration-dependent alteration in migration"}]}
{"compound": "Cc1c(F)c(=O)oc2c(C)c(O)ccc12", "note": "[Compound 68, 3-fluoro-4,8-dimethyl-7-hydroxycoumarin]", "values": [{"measurement": "photo-activity on keratinocyte growth (in words)", "setting": "[1]", "result": "no activity"}]}
{"compound": "Cc1c(I)c(=O)oc2c(C)c(O)ccc12", "note": "[Compound 71, 3-Iodo-4,8-dimethyl-7-hydroxycoumarin]", "values": [{"measurement": "Percentage of nicked plasmid", "setting": "[5]; 1 μM coumarin plus UVA light", "result": 6.8, "unit": "%"}, {"measurement": "Percentage of nicked plasmid", "setting": "[5]; 10 μM coumarin plus UVA light", "result": 80.2, "unit": "%"}, {"measurement": "Percentage of nicked plasmid", "setting": "[5]; 100 μM coumarin plus UVA light", "result": 98.6, "unit": "%"}, {"measurement": "linearization of the plasmid compared to the 7-allyloxy ethers 14 and 58", "setting": "[5]; plus UVA light", "result": "nearly five times greater linearization"}, {"measurement": "effect on plasmid DNA (in words)", "setting": "[5]; plus UVA light, alkaline gels", "result": "Generally similar results"}, {"measurement": "effect on plasmid DNA (in words)", "setting": "[5]; plus UVA light, neutral gels", "result": "concentration-dependent alteration in migration"}]}
